Reference: ChEMBL document CHEMBL2163192, “N,N-Dimethyl-[9-(arylsulfonyl)-2,3,4,9-tetrahydro-1H-carbazol-3-yl]amines as novel, potent and selective 5-HT₆ receptor antagonists” (Bioorg Med Chem Lett, 2012)

Legend:
[1] = target: T1, 5-hydroxytryptamine receptor 6 (Homo sapiens, UniProt P50406); test: Displacement of [3H]LSD from human cloned 5-HT6 receptor expressed in HEK293 cells; type: cell-based
[2] = Drug metabolism in human liver microsomes; type: ADME, Microsome; settings: read-out: Drug metabolism
[3] = target: Sodium-dependent serotonin transporter (Homo sapiens) (UniProt P31645); test: Inhibition of SERT at 1 uM
Chain of Sodium-dependent serotonin transporter (Homo sapiens) (P31645 whole entry, looked up): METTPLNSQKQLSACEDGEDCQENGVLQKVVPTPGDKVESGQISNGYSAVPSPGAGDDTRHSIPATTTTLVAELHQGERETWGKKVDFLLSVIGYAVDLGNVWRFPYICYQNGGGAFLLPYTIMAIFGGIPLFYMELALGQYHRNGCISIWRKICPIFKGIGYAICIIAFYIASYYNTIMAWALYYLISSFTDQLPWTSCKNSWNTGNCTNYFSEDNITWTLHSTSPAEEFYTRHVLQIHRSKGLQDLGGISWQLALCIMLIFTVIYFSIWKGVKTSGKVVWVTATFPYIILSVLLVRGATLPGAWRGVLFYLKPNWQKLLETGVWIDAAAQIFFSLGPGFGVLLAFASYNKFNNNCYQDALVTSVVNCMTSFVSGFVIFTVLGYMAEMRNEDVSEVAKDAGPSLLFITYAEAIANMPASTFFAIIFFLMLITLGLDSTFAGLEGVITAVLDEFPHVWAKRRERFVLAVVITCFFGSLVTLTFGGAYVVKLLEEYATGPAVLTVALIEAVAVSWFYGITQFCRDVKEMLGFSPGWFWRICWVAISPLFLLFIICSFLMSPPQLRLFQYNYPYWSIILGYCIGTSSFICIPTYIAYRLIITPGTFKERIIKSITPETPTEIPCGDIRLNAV
Outline: (§1)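 In-house selectivity panel of related receptors and transporters; each compound tested at 1 μM and 10 μM; percent inhibition determined in duplicate and the mean of the two reported.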

[4] = target: T1, 5-hydroxytryptamine receptor 6; test: Antagonist activity at human recombinant 5-HT6 receptor expressed in CHO cells assessed as inhibition of 5-HT-stimulated cAMP accumulation after 4 hrs by luciferase reporter gene assay; type: functional, cell-based
Outline: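 Cell-based, non-radioactive reporter gene assay measuring antagonism of 5-HT-stimulated cAMP formation at human 5-HT6 receptor; IC50 and Kb values determined in duplicate.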

[5] = target: D(2) dopamine receptor (Homo sapiens) (UniProt P14416); test: Inhibition of dopamine D2 receptor at 10 uM; outline: as §1
Chain of D(2) dopamine receptor (Homo sapiens) (P14416 whole entry): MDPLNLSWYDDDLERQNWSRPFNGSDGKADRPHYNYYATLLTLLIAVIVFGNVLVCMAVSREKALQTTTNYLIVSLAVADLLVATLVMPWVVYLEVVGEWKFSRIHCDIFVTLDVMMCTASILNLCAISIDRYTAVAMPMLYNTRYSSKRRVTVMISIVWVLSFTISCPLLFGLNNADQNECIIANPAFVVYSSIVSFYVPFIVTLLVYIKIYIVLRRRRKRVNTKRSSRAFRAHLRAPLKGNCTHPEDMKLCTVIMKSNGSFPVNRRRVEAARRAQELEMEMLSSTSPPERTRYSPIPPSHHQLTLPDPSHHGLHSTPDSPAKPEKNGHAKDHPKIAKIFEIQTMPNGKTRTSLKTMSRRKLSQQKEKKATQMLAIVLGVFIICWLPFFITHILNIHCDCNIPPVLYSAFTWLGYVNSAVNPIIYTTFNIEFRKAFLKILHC

[6] = target: 5-hydroxytryptamine receptor 2A (Homo sapiens) (UniProt P28223); test: Inhibition of 5-HT2A receptor at 10 uM; outline: as §1
Chain of 5-hydroxytryptamine receptor 2A (Homo sapiens) (P28223 whole entry): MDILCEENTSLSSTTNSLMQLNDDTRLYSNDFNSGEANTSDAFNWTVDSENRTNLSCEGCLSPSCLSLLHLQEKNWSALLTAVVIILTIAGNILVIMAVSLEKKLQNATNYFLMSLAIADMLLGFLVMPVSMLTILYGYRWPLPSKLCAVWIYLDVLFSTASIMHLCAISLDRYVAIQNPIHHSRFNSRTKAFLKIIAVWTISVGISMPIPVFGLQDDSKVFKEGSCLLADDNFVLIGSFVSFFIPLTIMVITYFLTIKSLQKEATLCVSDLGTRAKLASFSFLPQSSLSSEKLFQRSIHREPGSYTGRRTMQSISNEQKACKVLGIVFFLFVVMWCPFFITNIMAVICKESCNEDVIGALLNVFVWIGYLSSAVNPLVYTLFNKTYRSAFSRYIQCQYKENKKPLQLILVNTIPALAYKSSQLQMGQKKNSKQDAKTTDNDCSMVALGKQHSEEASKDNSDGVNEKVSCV

[7] = target: Sodium-dependent dopamine transporter (Homo sapiens) (UniProt Q01959); test: Inhibition of DAT at 1 uM; outline: as §1
Chain of Sodium-dependent dopamine transporter (Homo sapiens) (Q01959 whole entry): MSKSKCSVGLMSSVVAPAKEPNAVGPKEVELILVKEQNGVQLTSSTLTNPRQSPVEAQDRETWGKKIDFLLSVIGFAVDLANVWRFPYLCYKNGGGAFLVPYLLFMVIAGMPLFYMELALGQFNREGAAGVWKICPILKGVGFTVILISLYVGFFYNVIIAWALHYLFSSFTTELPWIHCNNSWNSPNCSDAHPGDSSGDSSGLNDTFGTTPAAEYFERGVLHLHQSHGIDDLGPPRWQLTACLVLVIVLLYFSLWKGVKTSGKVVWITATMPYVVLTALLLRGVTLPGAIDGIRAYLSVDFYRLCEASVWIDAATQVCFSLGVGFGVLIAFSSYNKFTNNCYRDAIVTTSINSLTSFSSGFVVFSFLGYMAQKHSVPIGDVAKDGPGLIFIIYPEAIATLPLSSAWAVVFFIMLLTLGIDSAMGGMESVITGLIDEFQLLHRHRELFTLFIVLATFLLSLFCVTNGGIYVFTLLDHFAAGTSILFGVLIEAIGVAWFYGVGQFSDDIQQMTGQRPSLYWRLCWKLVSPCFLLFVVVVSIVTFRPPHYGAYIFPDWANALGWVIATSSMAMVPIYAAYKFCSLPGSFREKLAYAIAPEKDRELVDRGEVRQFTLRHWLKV

[8] = target: T2, Alpha-1B adrenergic receptor (Homo sapiens) (UniProt P35368); test: Inhibition of alpha1B adrenergic receptor at 1 uM; outline: as §1
T2 sequence (whole entry): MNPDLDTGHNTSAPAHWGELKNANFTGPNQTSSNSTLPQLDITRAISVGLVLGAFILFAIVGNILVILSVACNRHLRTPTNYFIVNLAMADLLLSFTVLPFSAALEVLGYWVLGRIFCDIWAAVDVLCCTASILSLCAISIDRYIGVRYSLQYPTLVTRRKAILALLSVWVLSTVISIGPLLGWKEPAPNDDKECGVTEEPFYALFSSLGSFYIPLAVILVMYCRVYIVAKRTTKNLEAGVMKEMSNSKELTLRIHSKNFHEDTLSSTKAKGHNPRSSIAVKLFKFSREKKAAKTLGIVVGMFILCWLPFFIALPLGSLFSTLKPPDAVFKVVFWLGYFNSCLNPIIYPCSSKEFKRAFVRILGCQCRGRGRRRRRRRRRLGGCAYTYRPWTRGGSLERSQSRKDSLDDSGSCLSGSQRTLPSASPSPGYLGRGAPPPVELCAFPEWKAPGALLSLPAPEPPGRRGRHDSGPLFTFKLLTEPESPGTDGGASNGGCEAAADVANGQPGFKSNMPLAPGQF

[9] = target: Sodium-dependent serotonin transporter (Homo sapiens) (UniProt P31645); test: Inhibition of SERT at 10 uM; outline: as §1
CYP2C19 = CYP2C19 (Homo sapiens, UniProt P33261); test: Inhibition of human CYP2C19 at 3 uM; type: ADME
Chain of CYP2C19 (P33261 whole entry, canonical isoform): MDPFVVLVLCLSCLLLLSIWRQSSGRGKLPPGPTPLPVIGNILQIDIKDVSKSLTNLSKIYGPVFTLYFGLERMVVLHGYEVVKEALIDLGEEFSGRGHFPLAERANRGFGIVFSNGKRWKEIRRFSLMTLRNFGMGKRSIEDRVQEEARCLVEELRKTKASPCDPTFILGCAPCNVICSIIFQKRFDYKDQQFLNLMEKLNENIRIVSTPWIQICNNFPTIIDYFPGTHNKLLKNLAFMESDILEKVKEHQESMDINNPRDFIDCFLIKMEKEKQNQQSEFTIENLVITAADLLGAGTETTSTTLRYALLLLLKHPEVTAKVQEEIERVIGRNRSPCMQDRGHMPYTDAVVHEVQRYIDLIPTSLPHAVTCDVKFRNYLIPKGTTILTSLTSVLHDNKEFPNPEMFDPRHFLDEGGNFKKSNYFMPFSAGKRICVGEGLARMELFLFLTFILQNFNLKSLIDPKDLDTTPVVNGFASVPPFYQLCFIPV
Outline: (§2)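 Isoform-selective inhibition assays using heterologously expressed human CYP enzymes; compounds tested at 3 μM; percent inhibition reported.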

[10] = Drug metabolism in rat liver microsomes; type: ADME, Microsome; settings: read-out: Drug metabolism
CYP2D6 = CYP2D6 (Homo sapiens, UniProt P10635); test: Inhibition of human CYP2D6 at 3 uM; type: ADME; outline: as §2
Chain of CYP2D6 (P10635 whole entry): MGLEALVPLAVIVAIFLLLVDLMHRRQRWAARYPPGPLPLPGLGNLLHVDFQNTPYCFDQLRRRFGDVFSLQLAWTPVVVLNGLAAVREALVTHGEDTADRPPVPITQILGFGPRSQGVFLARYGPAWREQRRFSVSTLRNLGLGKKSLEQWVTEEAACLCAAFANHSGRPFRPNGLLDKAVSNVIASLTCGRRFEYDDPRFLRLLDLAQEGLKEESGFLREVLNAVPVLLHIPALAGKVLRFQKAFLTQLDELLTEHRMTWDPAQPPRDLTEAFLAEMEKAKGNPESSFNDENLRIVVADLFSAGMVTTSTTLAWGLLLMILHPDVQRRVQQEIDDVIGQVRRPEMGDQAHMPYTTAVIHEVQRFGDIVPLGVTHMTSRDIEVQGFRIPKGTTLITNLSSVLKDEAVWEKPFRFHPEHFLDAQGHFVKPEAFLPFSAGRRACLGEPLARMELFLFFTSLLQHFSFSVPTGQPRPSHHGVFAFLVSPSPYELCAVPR

[11] = target: Histamine H4 receptor (Homo sapiens) (UniProt Q9H3N8); test: Inhibition of histamine H4 receptor at 1 uM; outline: as §1
Chain of Histamine H4 receptor (Homo sapiens) (Q9H3N8 whole entry): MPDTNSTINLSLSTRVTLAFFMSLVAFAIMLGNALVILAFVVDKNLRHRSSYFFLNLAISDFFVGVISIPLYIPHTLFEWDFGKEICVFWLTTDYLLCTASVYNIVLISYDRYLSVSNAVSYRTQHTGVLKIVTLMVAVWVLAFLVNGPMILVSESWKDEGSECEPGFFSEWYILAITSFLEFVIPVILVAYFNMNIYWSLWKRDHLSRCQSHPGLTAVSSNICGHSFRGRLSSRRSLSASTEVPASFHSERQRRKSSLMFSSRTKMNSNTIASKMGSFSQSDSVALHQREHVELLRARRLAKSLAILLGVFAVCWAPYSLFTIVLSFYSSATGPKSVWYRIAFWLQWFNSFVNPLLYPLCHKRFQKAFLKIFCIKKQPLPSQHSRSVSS

[12] = target: Histamine H3 receptor (Homo sapiens) (UniProt Q9Y5N1); test: Inhibition of histamine H3 receptor at 1 uM; outline: as §1
Chain of Histamine H3 receptor (Homo sapiens) (Q9Y5N1 whole entry): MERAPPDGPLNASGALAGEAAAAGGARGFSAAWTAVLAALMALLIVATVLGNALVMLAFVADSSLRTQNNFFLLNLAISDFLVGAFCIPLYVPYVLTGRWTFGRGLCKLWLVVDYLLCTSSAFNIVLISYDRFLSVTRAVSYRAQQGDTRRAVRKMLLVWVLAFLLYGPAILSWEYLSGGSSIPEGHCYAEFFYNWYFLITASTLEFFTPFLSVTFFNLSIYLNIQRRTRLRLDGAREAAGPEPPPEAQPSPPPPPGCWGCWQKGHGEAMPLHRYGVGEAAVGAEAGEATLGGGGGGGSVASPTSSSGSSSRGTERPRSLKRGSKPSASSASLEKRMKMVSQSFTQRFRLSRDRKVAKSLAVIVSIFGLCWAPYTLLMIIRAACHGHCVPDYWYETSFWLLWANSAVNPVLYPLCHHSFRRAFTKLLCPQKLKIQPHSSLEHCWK

[13] = target: Histamine H4 receptor (Homo sapiens) (UniProt Q9H3N8); test: Inhibition of histamine H4 receptor at 10 uM; outline: as §1
[14] = target: T2, Alpha-1B adrenergic receptor (Homo sapiens); test: Inhibition of alpha1B adrenergic receptor at 10 uM; outline: as §1
[15] = target: D(2) dopamine receptor (Homo sapiens) (UniProt P14416); test: Inhibition of dopamine D2 receptor at 1 uM; outline: as §1
[16] = target: Histamine H3 receptor (Homo sapiens) (UniProt Q9Y5N1); test: Inhibition of histamine H3 receptor at 10 uM; outline: as §1
[17] = target: Sodium-dependent dopamine transporter (Homo sapiens) (UniProt Q01959); test: Inhibition of DAT at 10 uM; outline: as §1
[18] = target: 5-hydroxytryptamine receptor 2A (Homo sapiens) (UniProt P28223); test: Inhibition of 5-HT2A receptor at 1 uM; outline: as §1
[19] = target: T3, 5-hydroxytryptamine receptor 1A (Homo sapiens) (UniProt P08908); test: Inhibition of 5-HT1A receptor at 10 uM; outline: as §1
T3 sequence (whole entry): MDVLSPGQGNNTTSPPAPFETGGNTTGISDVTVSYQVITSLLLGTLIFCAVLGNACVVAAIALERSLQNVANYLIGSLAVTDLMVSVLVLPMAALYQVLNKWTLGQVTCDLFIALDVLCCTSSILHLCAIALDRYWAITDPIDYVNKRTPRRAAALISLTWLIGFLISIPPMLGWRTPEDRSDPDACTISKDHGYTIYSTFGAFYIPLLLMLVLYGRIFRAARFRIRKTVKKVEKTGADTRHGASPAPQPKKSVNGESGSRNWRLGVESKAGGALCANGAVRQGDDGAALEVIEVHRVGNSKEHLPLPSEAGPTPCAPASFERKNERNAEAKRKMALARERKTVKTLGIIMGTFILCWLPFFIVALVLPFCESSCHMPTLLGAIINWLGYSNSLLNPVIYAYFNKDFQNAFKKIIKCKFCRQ

CYP3A4 = CYP3A4 (Homo sapiens, UniProt P08684); test: Inhibition of human CYP3A4 at 3 uM; type: ADME; outline: as §2
Chain of CYP3A4 (P08684 whole entry): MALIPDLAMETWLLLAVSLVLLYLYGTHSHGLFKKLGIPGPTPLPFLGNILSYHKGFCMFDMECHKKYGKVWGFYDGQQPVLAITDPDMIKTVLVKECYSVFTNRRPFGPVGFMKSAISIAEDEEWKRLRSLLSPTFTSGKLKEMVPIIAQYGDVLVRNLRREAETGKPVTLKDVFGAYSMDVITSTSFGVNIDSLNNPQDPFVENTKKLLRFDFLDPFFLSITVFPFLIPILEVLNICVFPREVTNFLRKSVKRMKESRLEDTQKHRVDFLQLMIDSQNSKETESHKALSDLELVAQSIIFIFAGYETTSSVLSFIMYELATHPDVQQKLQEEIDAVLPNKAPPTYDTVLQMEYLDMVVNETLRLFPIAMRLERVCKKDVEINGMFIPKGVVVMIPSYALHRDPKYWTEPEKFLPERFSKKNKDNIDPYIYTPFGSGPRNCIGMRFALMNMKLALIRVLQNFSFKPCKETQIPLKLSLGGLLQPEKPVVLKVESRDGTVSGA

[20] = target: T3, 5-hydroxytryptamine receptor 1A (Homo sapiens); test: Inhibition of 5-HT1A receptor at 1 uM; outline: as §1
[21] = target: T1, 5-hydroxytryptamine receptor 6; test: Binding affinity to human 5-HT6 receptor
Outline: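 Radioligand binding assay at human 5-HT6 receptor; Ki values determined in triplicate.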

T1 sequence (P50406 whole entry): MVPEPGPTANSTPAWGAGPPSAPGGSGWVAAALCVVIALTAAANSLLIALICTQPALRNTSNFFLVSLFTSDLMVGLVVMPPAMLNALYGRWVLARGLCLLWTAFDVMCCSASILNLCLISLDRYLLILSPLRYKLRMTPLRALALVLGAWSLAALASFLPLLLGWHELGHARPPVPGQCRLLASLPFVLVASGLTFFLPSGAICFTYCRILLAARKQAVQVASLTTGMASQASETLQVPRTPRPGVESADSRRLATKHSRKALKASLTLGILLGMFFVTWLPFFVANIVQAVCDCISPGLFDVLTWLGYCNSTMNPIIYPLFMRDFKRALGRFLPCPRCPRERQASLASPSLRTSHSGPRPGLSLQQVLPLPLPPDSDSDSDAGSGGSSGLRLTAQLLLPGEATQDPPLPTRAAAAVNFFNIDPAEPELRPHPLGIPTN

Work on CN(C)C1CCc2c(c3cc(F)ccc3n2S(=O)(=O)c2cccc(Cl)c2)C1 (racemic) yielded a Ki [1] of 5.01 nM.
Molecule CN(C)C1CCc2c(c3ccccc3n2S(=O)(=O)c2ccccc2)C1 (racemic) has a Ki [1] of 8.82 nM.
Work on CN(C)C1CCc2c(c3cc(F)cc(F)c3n2S(=O)(=O)c2ccccc2)C1 (racemic) yielded a Ki [1] of 7.95 nM.
For CN(C)C1CCc2c(c3ccccc3n2S(=O)(=O)c2cccc(C(F)(F)F)c2)C1 (racemic), the metabolised [2] was 17%, the inhibition [3] was 9.14% and the IC50 [4] was 1950 nM. It also gave a Kb [4] of 20.4 nM, an inhibition [5] of 60.4% and an inhibition [6] of 19.6%. The inhibition [7] was 18.4%, the inhibition [8] was 5.26% and the inhibition [9] was 20.7%. The Ki [1] was 1.92 nM, the inhibition at 3 µM (CYP2C19) was 50% and the metabolised [10] was 72%. The inhibition at 3 µM (CYP2D6) was 50%, the inhibition [11] was 4.14% and the inhibition [12] was 26.8%. For the same molecule, the inhibition [13] was 18%, the inhibition [14] was 8.72% and the inhibition [15] was 16.3%. For the same molecule, the inhibition [16] was 49.1%, the inhibition [17] was 24.8% and the inhibition [18] was 5.6%. It also gave an inhibition [19] of 57.5%, an inhibition at 3 µM (CYP3A4) of 10% and an inhibition [20] of 44.5%.
CN(C)C1CCc2c(c3cc(Cl)ccc3n2S(=O)(=O)c2cccc(C(F)(F)F)c2)C1 (racemic) showed a Ki [1] of 12.2 nM.
Work on CN(C)C1CCc2c(c3cc(Br)ccc3n2S(=O)(=O)c2cccc(C(F)(F)F)c2)C1 (racemic) yielded a Ki [1] of 5.5 nM.
Cc1ccc(S(=O)(=O)n2c3c(c4cc(Cl)ccc42)CC(N(C)C)CC3)cc1 (racemic) showed a Ki [1] of 18.1 nM.
CN(C)C1CCc2c(c3ccccc3n2S(=O)(=O)c2ccccc2F)C1 (racemic) gave a Ki [1] of 10.4 nM.
COc1ccc2c(c1)c1c(n2S(=O)(=O)c2cccc(C(F)(F)F)c2)CCC(N(C)C)C1 (racemic) gave a Ki [1] of 3.71 nM.
In the case of CN(C)C1CCc2c(c3cc(Br)ccc3n2S(=O)(=O)c2ccc(F)c(F)c2F)C1 (racemic), the Ki [1] is reported as 61.2 nM.
COc1ccc(S(=O)(=O)n2c3c(c4cc(OC)ccc42)CC(N(C)C)CC3)cc1 (racemic) showed a Ki [1] of 19.8 nM.
Work on CN(C)C1CCc2c(c3cc(Br)ccc3n2S(=O)(=O)c2ccccc2)C1 (racemic) yielded an inhibition [3] of 0%, an IC50 [4] of 2060 nM and a Kb [4] of 21.5 nM. The inhibition [5] was 67.4%, the inhibition [6] was 51.4% and the inhibition [7] was 0%. For the same molecule, the inhibition [8] was 4.22%, the inhibition [9] was 2.77% and the Ki [1] was 1.83 nM. The inhibition at 3 µM (CYP2C19) was 50%, the inhibition at 3 µM (CYP2D6) was 50% and the inhibition [11] was 0%. For the same molecule, the inhibition [12] was 23.4%, the inhibition [13] was 3.85% and the inhibition [14] was 16.2%. For the same molecule, the inhibition [15] was 16.4%, the inhibition [16] was 24.8% and the inhibition [17] was 7.7%. For the same molecule, the inhibition [18] was 15.2%, the inhibition [19] was 43.9% and the inhibition at 3 µM (CYP3A4) was 10%. For the same molecule, the inhibition [20] was 22.3%.
With CN(C)C1CCc2c(c3cc(Cl)ccc3n2S(=O)(=O)c2ccc(Br)cc2)C1 (racemic) the Ki [1] was 41.1 nM.
In the case of CN(C)C1CCc2c(c3cc(Cl)ccc3n2S(=O)(=O)c2ccccc2)C1 (racemic), the Ki [1] is reported as 16.1 nM.
COc1ccc2c(c1)c1c(n2S(=O)(=O)c2ccccc2F)CCC(N(C)C)C1 (racemic) gave a Ki [1] of 3.63 nM.
With CSc1ccc2c(c1)c1c(n2S(=O)(=O)c2cccc(Cl)c2)CCC(N(C)C)C1 (racemic) the Ki [1] was 2.68 nM.
CN(C)C1CCc2c(c3cc(Br)ccc3n2S(=O)(=O)c2ccc(F)c(F)c2)C1 (racemic) gave a Ki [1] of 29 nM.
With CN(C)C1CCc2c(c3cc(F)ccc3n2S(=O)(=O)c2ccccc2Br)C1 (racemic) the Ki [1] was 5.02 nM.
COc1ccc2c(c1)c1c(n2S(=O)(=O)c2cccc(C(F)(F)F)c2)CCC(N)C1 (racemic) showed a Ki [1] of 39.1 nM.
Molecule COc1ccc2c(c1)c1c(n2S(=O)(=O)c2ccccc2Cl)CCC(N(C)C)C1 (racemic) has a Ki [1] of 4.68 nM.
Work on COc1ccc(S(=O)(=O)n2c3c(c4ccccc42)CC(N(C)C)CC3)cc1 (racemic) yielded a Ki [1] of 20.4 nM.
Work on CN(C)C1CCc2c(c3ccccc3n2S(=O)(=O)c2ccccc2Cl)C1 (racemic) yielded a Ki [1] of 9.15 nM.
With CNC1CCc2c(c3ccccc3n2S(=O)(=O)c2cccc(C(F)(F)F)c2)C1 (racemic) the Ki [1] was 17.1 nM.
COc1ccc(S(=O)(=O)n2c3c(c4cc(SC)ccc42)CC(N(C)C)CC3)cc1 (racemic) showed a Ki [1] of 6.89 nM.
Molecule NC1CCc2c(c3ccccc3n2S(=O)(=O)c2cccc(C(F)(F)F)c2)C1 (racemic) has a Ki [1] of 73.4 nM.
Molecule CN(C)C1CCc2c(c3cc(Br)ccc3n2S(=O)(=O)c2cc(C(F)(F)F)ccc2Cl)C1 (racemic) has a Ki [1] of 70.6 nM.
In the case of CSc1ccc2c(c1)c1c(n2S(=O)(=O)c2ccccc2)CCC(N(C)C)C1 (racemic), the Ki [1] is reported as 4.57 nM.
With CN(C)C1CCc2c(c3ccccc3n2S(=O)(=O)c2cccc(Cl)c2)C1 (racemic) the inhibition [3] was 2.69%, the inhibition [5] was 32.1% and the inhibition [6] was 35.2%. The inhibition [7] was 0%, the inhibition [8] was 4.24% and the inhibition [9] was 1.49%. The Ki [1] was 4.21 nM, the inhibition [11] was 4.9% and the inhibition [12] was 11%. It also gave an inhibition [13] of 10.3%, an inhibition [14] of 7.92% and an inhibition [15] of 15.3%. For the same molecule, the inhibition [16] was 39.9%, the inhibition [17] was 7.21% and the inhibition [18] was 7.37%. It also gave an inhibition [19] of 50.3% and an inhibition [20] of 29.9%.
For COc1ccc2c(c1)c(CCN(C)C)c1n2S(=O)(=O)c2ccccc2-1, the Ki [21] was 96 nM.
Molecule NC1Cc2cccc3c2c(cn3S(=O)(=O)c2ccccc2)C1 (configuration not stated) has a Ki [21] of 1.6 nM.
CN(C)C1CCc2c(c3ccccc3n2S(=O)(=O)c2ccc(Br)cc2)C1 (racemic) showed a Ki [1] of 15.5 nM.
For CNC1CCc2c(c3cc(OC)ccc3n2S(=O)(=O)c2cccc(C(F)(F)F)c2)C1 (racemic), the Ki [1] was 13.1 nM.
With COc1ccc(S(=O)(=O)n2c3c(c4cc(Br)ccc42)CC(N(C)C)CC3)cc1 (racemic) the Ki [1] was 29 nM.
Molecule CN(C)C1CCc2c(c3cc(Cl)ccc3n2S(=O)(=O)c2ccccc2Br)C1 (racemic) has a Ki [1] of 8.13 nM.
CC(C)c1ccc(S(=O)(=O)n2c3c(c4cc(Br)ccc42)CC(N(C)C)CC3)cc1 (racemic) showed a Ki [1] of 7.5 nM.
With Cc1ccc(S(=O)(=O)n2c3c(c4ccccc42)CC(N(C)C)CC3)cc1 (racemic) the Ki [1] was 8.28 nM.
Work on CN(C)C1CCc2c(c3ccccc3n2S(=O)(=O)c2ccccc2Br)C1 (racemic) yielded a Ki [1] of 2.85 nM.
